# Reference: ChEMBL document CHEMBL4000240, “Escape from adamantane: Scaffold optimization of novel P2X7 antagonists featuring complex polycycles” (Bioorg Med Chem Lett, 2017)
# Molecular target: T1, P2X purinoceptor 7 (Homo sapiens, UniProt Q99572)
# T1 sequence (Q99572 whole entry): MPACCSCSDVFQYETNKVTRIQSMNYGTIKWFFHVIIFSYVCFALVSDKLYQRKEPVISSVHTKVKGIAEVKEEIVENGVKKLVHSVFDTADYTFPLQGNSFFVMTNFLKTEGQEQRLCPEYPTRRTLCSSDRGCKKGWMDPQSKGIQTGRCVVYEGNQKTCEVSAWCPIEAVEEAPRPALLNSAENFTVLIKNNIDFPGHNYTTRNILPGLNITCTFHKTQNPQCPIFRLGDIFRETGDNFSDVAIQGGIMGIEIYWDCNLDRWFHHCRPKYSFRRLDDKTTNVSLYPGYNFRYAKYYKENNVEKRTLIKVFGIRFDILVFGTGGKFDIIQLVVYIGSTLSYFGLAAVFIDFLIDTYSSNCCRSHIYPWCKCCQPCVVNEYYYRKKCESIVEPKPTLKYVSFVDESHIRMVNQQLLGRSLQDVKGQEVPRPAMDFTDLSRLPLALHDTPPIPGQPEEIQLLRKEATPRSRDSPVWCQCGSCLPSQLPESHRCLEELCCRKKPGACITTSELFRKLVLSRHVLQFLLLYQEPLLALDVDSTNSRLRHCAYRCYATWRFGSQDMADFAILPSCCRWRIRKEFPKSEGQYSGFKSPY
# Assay: Antagonist activity at human P2X7 receptor expressed in HEK293 cells assessed as inhibition of BzATP-induced ethidium bromide uptake after 2 hrs by fluorescence assay
# Format: cell-based
# In short: (§1)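 HEK293 cells stably carrying hP2X7 (pcDNA3.1 plasmid, Lipofectamine transfection) grown in DMEM/10% FBS, 2 mM glutamine, antibiotics, 37 °C, 5% CO2. Cells at 2.5 x 10^6/mL in pH 7.4 HEPES buffer with sucrose or NaCl, given compound plus BzATP, 2 h at 37 °C. Ethidium read at ex 530/em 590 nm as % of BzATP-only uptake. IC50 by nonlinear regression, 3-6 experiments.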
row,IC50 [nM],Structure (SMILES)
1,132,O=C(NNc1ccccc1C(F)(F)F)C12C3C=CC4C3C3C(C=CC31)C42
2,1560,O=C(NNc1ccc(C(F)(F)F)cc1Cl)C12C3C=CC4C3C3C(C=CC31)C42
3,933,O=C(NNc1ccccc1Cl)C12C3CCC4C3C3C(CCC31)C42
4,96,CN([C@@H](Cc1ccc(OS(=O)(=O)c2cccc3cnccc23)cc1)C(=O)N1CCN(c2ccccc2)CC1)S(=O)(=O)c1cccc2cnccc12
5,366,O=C(NNc1ccccc1C(F)(F)F)C12C3CCC4C3C3C(CCC31)C42
6,96,O=C(NNc1ccccc1Cl)C12C3C=CC4C3C3C(C=CC31)C42
7,18,CC12CC3CC1(C)CC3(C(=O)NNc1ccccc1Cl)C2

# Molecular target: T2, P2X purinoceptor 7 (Homo sapiens) (UniProt Q99572)
# T2 sequence (whole entry): T1 sequence (Q99572 whole entry)
# Assay: Antagonist activity at human P2X7 receptor expressed in HEK293 cells assessed as inhibition of BzATP-induced ethidium bromide uptake at 10 uM after 2 hrs by fluorescence assay relative to control
# Format: cell-based
# In short: as §1
row,inhibition [%],Structure (SMILES)
1,< 20,O=C1C2C3C=CC(C4CC34)C2C(=O)N1Nc1ccccc1F (configuration not stated)
2,< 20,O=C1C2C3C=CC(C4CC34)C2C(=O)N1Nc1ccccc1Cl (configuration not stated)
3,< 20,O=C(NNc1ccc(C(F)(F)F)cc1)C12C3CCC4C3C3C(CCC31)C42
4,< 20,O=C1C2C3C=CC(C4CC34)C2C(=O)N1Nc1ccccc1 (configuration not stated)
5,< 20,O=C(NNc1ccc(C(F)(F)F)cc1)C12C3C=CC4C3C3C(C=CC31)C42
